Laboratory results: ChEMBL document CHEMBL1140876, “Synthesis and antibacterial property of quinolines with potent DNA gyrase activity” (2009)
Converted amounts (≈) assume the structure as drawn. The source made the active and inactive calls. The rule behind the calls is not given here.

Key:
Klebsiella pneumoniae [1] = assay: Antimicrobial activity against Klebsiella pneumoniae at 5 ug after 24 hrs by disk diffusion method; assay type: functional; conditions: read-out: IZ
Outline: (§1)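 Inoculum made in 0.85% saline against McFarland standard, swabbed evenly onto nutrient agar; sterile filter-paper discs set equidistant and loaded with equal volumes of drug at varying amounts; zone of inhibition measured after 24 h at 37 °C; ciprofloxacin reference.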

Klebsiella pneumoniae [2] = assay: Antimicrobial activity against Klebsiella pneumoniae at 10 ug after 24 hrs by disk diffusion method; assay type: functional; conditions: read-out: IZ; outline: as §1
Bacillus subtilis [3] = assay: Antimicrobial activity against Bacillus subtilis at 5 ug after 24 hrs by disk diffusion method; assay type: functional; conditions: read-out: IZ; outline: as §1
Salmonella typhi = assay: Antimicrobial activity against Salmonella typhi by broth microdilution assay; assay type: functional, Salmonella enterica subsp. enterica serovar Typhi; conditions: Salmonella enterica
Outline: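 Broth microdilution in 96-well plates following the NCCLS 1997 protocol. Final inoculum was 10^5 cfu/mL, with a control organism run alongside. Plates were incubated at 35.7 °C in air for 18–20 h. MIC is the lowest concentration with no visible growth.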

[4] = Inhibition of DNA gyrase assessed as pBR322 DNA relaxation at 1 uM
Outline: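 Relaxation without ATP: gyrase (60 nM) with supercoiled pBR322 DNA (6 nM) and drug at […] for 1 h at 37 °C; relaxation judged by gel. Ciprofloxacin, novobiocin and nalidixic acid comparators.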

Klebsiella pneumoniae [5] = assay: Antimicrobial activity against Klebsiella pneumoniae at 25 ug after 24 hrs by disk diffusion method; assay type: functional; conditions: read-out: IZ; outline: as §1
Bacillus subtilis [6] = assay: Antimicrobial activity against Bacillus subtilis by broth microdilution assay; assay type: functional
Outline: (§2)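 Broth microdilution per NCCLS 1997 in 96-well plate; final inoculum 10^5 cfu/mL; incubated 35.7 °C in air 18–20 h; MIC read as lowest concentration with no visible growth.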

Escherichia coli [7] = assay: Antimicrobial activity against Escherichia coli at 10 ug after 24 hrs by disk diffusion method; assay type: functional; conditions: read-out: IZ; outline: as §1
Bacillus subtilis [8] = assay: Antimicrobial activity against Bacillus subtilis at 20 ug after 24 hrs by disk diffusion method; assay type: functional; conditions: read-out: IZ; outline: as §1
Staphylococcus aureus [9] = assay: Antimicrobial activity against Staphylococcus aureus at 20 ug after 24 hrs by disk diffusion method; assay type: functional; conditions: read-out: IZ; outline: as §1
Klebsiella pneumoniae [10] = assay: Antimicrobial activity against Klebsiella pneumoniae at 15 ug after 24 hrs by disk diffusion method; assay type: functional; conditions: read-out: IZ; outline: as §1
Pseudomonas aeruginosa [11] = assay: Antimicrobial activity against Pseudomonas aeruginosa at 15 ug after 24 hrs by disk diffusion method; assay type: functional; conditions: read-out: IZ; outline: as §1
Salmonella typhimurium [12] = assay: Antimicrobial activity against Salmonella Typhimurium at 10 ug after 24 hrs by disk diffusion method; assay type: functional, Salmonella enterica subsp. enterica serovar Typhimurium; conditions: Salmonella enterica, read-out: IZ; outline: as §1
Bacillus subtilis [13] = assay: Antimicrobial activity against Bacillus subtilis at 10 ug after 24 hrs by disk diffusion method; assay type: functional; conditions: read-out: IZ; outline: as §1
Bacillus subtilis [14] = assay: Antimicrobial activity against Bacillus subtilis at 25 ug after 24 hrs by disk diffusion method; assay type: functional; conditions: read-out: IZ; outline: as §1
Bacillus subtilis [15] = assay: Antimicrobial activity against Bacillus subtilis at 15 ug after 24 hrs by disk diffusion method; assay type: functional; conditions: read-out: IZ; outline: as §1
Pseudomonas aeruginosa [16] = assay: Antimicrobial activity against Pseudomonas aeruginosa at 20 ug after 24 hrs by disk diffusion method; assay type: functional; conditions: read-out: IZ; outline: as §1
Pseudomonas aeruginosa [17] = assay: Antimicrobial activity against Pseudomonas aeruginosa at 10 ug after 24 hrs by disk diffusion method; assay type: functional; conditions: read-out: IZ; outline: as §1
Staphylococcus aureus [18] = assay: Antimicrobial activity against Staphylococcus aureus at 10 ug after 24 hrs by disk diffusion method; assay type: functional; conditions: read-out: IZ; outline: as §1
Staphylococcus aureus [19] = assay: Antimicrobial activity against Staphylococcus aureus at 25 ug after 24 hrs by disk diffusion method; assay type: functional; conditions: read-out: IZ; outline: as §1
Klebsiella pneumoniae [20] = assay: Antimicrobial activity against Klebsiella pneumoniae at 20 ug after 24 hrs by disk diffusion method; assay type: functional; conditions: read-out: IZ; outline: as §1
Staphylococcus aureus [21] = assay: Antimicrobial activity against Staphylococcus aureus at 5 ug after 24 hrs by disk diffusion method; assay type: functional; conditions: read-out: IZ; outline: as §1
Pseudomonas aeruginosa [22] = assay: Antimicrobial activity against Pseudomonas aeruginosa at 5 ug after 24 hrs by disk diffusion method; assay type: functional; conditions: read-out: IZ; outline: as §1
Escherichia coli [23] = assay: Antimicrobial activity against Escherichia coli at 15 ug after 24 hrs by disk diffusion method; assay type: functional; conditions: read-out: IZ; outline: as §1
Klebsiella pneumoniae [24] = assay: Antimicrobial activity against Klebsiella pneumoniae by broth microdilution assay; assay type: functional; outline: as §2
Pseudomonas aeruginosa [25] = assay: Antimicrobial activity against Pseudomonas aeruginosa at 25 ug after 24 hrs by disk diffusion method; assay type: functional; conditions: read-out: IZ; outline: as §1
Salmonella typhimurium [26] = assay: Antimicrobial activity against Salmonella Typhimurium at 20 ug after 24 hrs by disk diffusion method; assay type: functional, Salmonella enterica subsp. enterica serovar Typhimurium; conditions: Salmonella enterica, read-out: IZ; outline: as §1
Pseudomonas aeruginosa [27] = assay: Antimicrobial activity against Pseudomonas aeruginosa by broth microdilution assay; assay type: functional; outline: as §2
Salmonella typhimurium [28] = assay: Antimicrobial activity against Salmonella Typhimurium at 15 ug after 24 hrs by disk diffusion method; assay type: functional, Salmonella enterica subsp. enterica serovar Typhimurium; conditions: Salmonella enterica, read-out: IZ; outline: as §1
Escherichia coli [29] = assay: Antimicrobial activity against Escherichia coli by broth microdilution assay; assay type: functional; outline: as §2
Staphylococcus aureus [30] = assay: Antimicrobial activity against Staphylococcus aureus at 15 ug after 24 hrs by disk diffusion method; assay type: functional; conditions: read-out: IZ; outline: as §1
Staphylococcus aureus [31] = assay: Antimicrobial activity against Staphylococcus aureus by broth microdilution assay; assay type: functional; outline: as §2
Salmonella typhimurium [32] = assay: Antimicrobial activity against Salmonella Typhimurium at 25 ug after 24 hrs by disk diffusion method; assay type: functional, Salmonella enterica subsp. enterica serovar Typhimurium; conditions: Salmonella enterica, read-out: IZ; outline: as §1
[33] = Inhibition of DNA gyrase assessed as conversion of relaxed pBR322 to supercoiled form
Outline: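 Supercoiling in 15 µL reactions: gyrase assay buffer, 150 ng relaxed pBR322, 2–3 µL purified DNA gyrase, 3 h at 37 °C (E. coli); stopped with 50% glycerol/0.25% bromophenol blue; 1% agarose in 1× TBE pH 8.3, 90 V 3 h; ethidium bromide stain; supercoiled band brightness by densitometry. Ciprofloxacin comparator.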

Salmonella typhimurium [34] = assay: Antimicrobial activity against Salmonella Typhimurium at 5 ug after 24 hrs by disk diffusion method; assay type: functional, Salmonella enterica subsp. enterica serovar Typhimurium; conditions: Salmonella enterica, read-out: IZ; outline: as §1
Escherichia coli [35] = assay: Antimicrobial activity against Escherichia coli at 20 ug after 24 hrs by disk diffusion method; assay type: functional; conditions: read-out: IZ; outline: as §1
Escherichia coli [36] = assay: Antimicrobial activity against Escherichia coli at 25 ug after 24 hrs by disk diffusion method; assay type: functional; conditions: read-out: IZ; outline: as §1
Escherichia coli [37] = assay: Antimicrobial activity against Escherichia coli at 5 ug after 24 hrs by disk diffusion method; assay type: functional; conditions: read-out: IZ; outline: as §1

## O=C(O)c1cn(C2CC2)c2cc(N3CCNCC3)c(F)cc2c1=O [CIPROFLOXACIN]
Klebsiella pneumoniae [1]
  zone of inhibition at 5 µg/disc: 24 mm
Klebsiella pneumoniae [2]
  zone of inhibition at 10 µg/disc: 26 mm
Bacillus subtilis [3]
  zone of inhibition at 5 µg/disc: 6 mm
Salmonella typhi
  MIC50: 0.04 µg/mL (≈ 0.121 µM)
  MIC90: 0.15 µg/mL (≈ 0.453 µM)
[4]
  Activity: Active
Klebsiella pneumoniae [5]
  zone of inhibition at 25 µg/disc: 36 mm
Bacillus subtilis [6]
  MIC50: 0.04 µg/mL (≈ 0.121 µM)
  MIC90: 0.15 µg/mL (≈ 0.453 µM)
Escherichia coli [7]
  zone of inhibition at 10 µg/disc: 16 mm
Bacillus subtilis [8]
  zone of inhibition at 20 µg/disc: 10 mm
Staphylococcus aureus [9]
  zone of inhibition at 20 µg/disc: 30 mm
Klebsiella pneumoniae [10]
  zone of inhibition at 15 µg/disc: 30 mm
Pseudomonas aeruginosa [11]
  zone of inhibition at 15 µg/disc: 16 mm
Salmonella typhimurium [12]
  zone of inhibition at 10 µg/disc: 16 mm
Bacillus subtilis [13]
  zone of inhibition at 10 µg/disc: 7 mm
Bacillus subtilis [14]
  zone of inhibition at 25 µg/disc: 12 mm
Bacillus subtilis [15]
  zone of inhibition at 15 µg/disc: 9 mm
Pseudomonas aeruginosa [16]
  zone of inhibition at 20 µg/disc: 20 mm
Pseudomonas aeruginosa [17]
  zone of inhibition at 10 µg/disc: 14 mm
Staphylococcus aureus [18]
  zone of inhibition at 10 µg/disc: 24 mm
Staphylococcus aureus [19]
  zone of inhibition at 25 µg/disc: 36 mm
Klebsiella pneumoniae [20]
  zone of inhibition at 20 µg/disc: 34 mm
Staphylococcus aureus [21]
  zone of inhibition at 5 µg/disc: 22 mm
Pseudomonas aeruginosa [22]
  zone of inhibition at 5 µg/disc: 12 mm
Escherichia coli [23]
  zone of inhibition at 15 µg/disc: 18 mm
Klebsiella pneumoniae [24]
  MIC50: 0.03 µg/mL (≈ 0.0905 µM)
  MIC90: 0.5 µg/mL (≈ 1.51 µM)
Pseudomonas aeruginosa [25]
  zone of inhibition at 25 µg/disc: 23 mm
Salmonella typhimurium [26]
  zone of inhibition at 20 µg/disc: 22 mm
Pseudomonas aeruginosa [27]
  MIC50: 0.125 µg/mL (≈ 0.377 µM)
  MIC90: 1 µg/mL (≈ 3.02 µM)
Salmonella typhimurium [28]
  zone of inhibition at 15 µg/disc: 18 mm
Escherichia coli [29]
  MIC50: 0.015 µg/mL (≈ 0.0453 µM)
  MIC90: 0.03 µg/mL (≈ 0.0905 µM)
Staphylococcus aureus [30]
  zone of inhibition at 15 µg/disc: 26 mm
Staphylococcus aureus [31]
  MIC50: 0.5 µg/mL (≈ 1.51 µM)
  MIC90: 1 µg/mL (≈ 3.02 µM)
Salmonella typhimurium [32]
  zone of inhibition at 25 µg/disc: 24 mm
[33]
  Activity: Active
Salmonella typhimurium [34]
  zone of inhibition at 5 µg/disc: 14 mm

## c1ccc(C2c3cc(Cc4ccc5c(c4)C(c4ccccc4)C4Cn6cccc6C4N5)ccc3NC3c4cccn4CC32)cc1 (stereo not given)
Klebsiella pneumoniae [1]
  zone of inhibition at 5 µg/disc: 12 mm
Klebsiella pneumoniae [2]
  zone of inhibition at 10 µg/disc: 16 mm
Bacillus subtilis [3]
  zone of inhibition at 5 µg/disc: 7 mm
Salmonella typhi
  MIC50: 2.51 µg/mL (≈ 4.29 µM)
  MIC90: 5 µg/mL (≈ 8.55 µM)
[4]
  Activity: Active
Klebsiella pneumoniae [5]
  zone of inhibition at 25 µg/disc: 26 mm
Bacillus subtilis [6]
  MIC50: 0.25 µg/mL (≈ 0.428 µM)
  MIC90: 5 µg/mL (≈ 8.55 µM)
Escherichia coli [7]
  zone of inhibition at 10 µg/disc: 14 mm
Bacillus subtilis [8]
  zone of inhibition at 20 µg/disc: 12 mm
Staphylococcus aureus [9]
  zone of inhibition at 20 µg/disc: 17 mm
Klebsiella pneumoniae [10]
  zone of inhibition at 15 µg/disc: 19 mm
Pseudomonas aeruginosa [11]
  zone of inhibition at 15 µg/disc: 26 mm
Salmonella typhimurium [12]
  zone of inhibition at 10 µg/disc: 16 mm
Bacillus subtilis [13]
  zone of inhibition at 10 µg/disc: 9 mm
Bacillus subtilis [14]
  zone of inhibition at 25 µg/disc: 13 mm
Bacillus subtilis [15]
  zone of inhibition at 15 µg/disc: 10 mm
Pseudomonas aeruginosa [16]
  zone of inhibition at 20 µg/disc: 28 mm
Pseudomonas aeruginosa [17]
  zone of inhibition at 10 µg/disc: 24 mm
Escherichia coli [35]
  zone of inhibition at 20 µg/disc: 21 mm
Staphylococcus aureus [18]
  zone of inhibition at 10 µg/disc: 13 mm
Escherichia coli [36]
  zone of inhibition at 25 µg/disc: 22 mm
Staphylococcus aureus [19]
  zone of inhibition at 25 µg/disc: 21 mm
Klebsiella pneumoniae [20]
  zone of inhibition at 20 µg/disc: 24 mm
Escherichia coli [37]
  zone of inhibition at 5 µg/disc: 11 mm
Staphylococcus aureus [21]
  zone of inhibition at 5 µg/disc: 9 mm
Pseudomonas aeruginosa [22]
  zone of inhibition at 5 µg/disc: 20 mm
Escherichia coli [23]
  zone of inhibition at 15 µg/disc: 16 mm
Klebsiella pneumoniae [24]
  MIC50: 0.125 µg/mL (≈ 0.214 µM)
  MIC90: 2 µg/mL (≈ 3.42 µM)
Pseudomonas aeruginosa [25]
  zone of inhibition at 25 µg/disc: 30 mm
Salmonella typhimurium [26]
  zone of inhibition at 20 µg/disc: 22 mm
Pseudomonas aeruginosa [27]
  MIC50: 1 µg/mL (≈ 1.71 µM)
  MIC90: 8 µg/mL (≈ 13.7 µM)
Salmonella typhimurium [28]
  zone of inhibition at 15 µg/disc: 18 mm
Escherichia coli [29]
  MIC50: 2 µg/mL (≈ 3.42 µM)
  MIC90: 8 µg/mL (≈ 13.7 µM)
Staphylococcus aureus [30]
  zone of inhibition at 15 µg/disc: 15 mm
Staphylococcus aureus [31]
  MIC50: 128 µg/mL (≈ 219 µM)
  MIC90: 128 µg/mL (≈ 219 µM)
Salmonella typhimurium [32]
  zone of inhibition at 25 µg/disc: 24 mm
[33]
  Activity: Active
Salmonella typhimurium [34]
  zone of inhibition at 5 µg/disc: 10 mm
